According to ChEMBL document CHEMBL1926538, “3,5-Disubstituted-thiazolidine-2,4-dione analogs as anticancer agents: design, synthesis and biological characterization” (Eur J Med Chem, 2012):
The source made the active and inactive calls. The calls are words filed in the database; no cut-off is given here.

Key:
U-937 [1] = test: Growth inhibition of human U937 cells after 24 hrs by MTS assay; type: functional, cell-based; conditions: U-937, 24 h
Outline: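 Cells in RPMI 1640 with 10% heat-inactivated FBS, seeded 2 × 10⁴ cells/well and exposed 24 h. MTS reagent added, then 1 h further incubation at 37 °C, 5% CO₂. Formazan absorbance read at 490 nm. Viability expressed as percentage of untreated controls.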

U-937 [2] = test: Cell cycle arrest in human U937 cells assessed as decrease in S-phase population after 24 hrs by propidium iodide staining-based flow cytometric analysis in presence of MEK inhibitor PD184352; type: functional
Outline: (§1)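 Cells cultured in RPMI 1640 with 10% FBS and treated 24 h at the indicated concentrations. Stained with propidium iodide for 4 h at 4 °C in the dark. Flow cytometry gave the percentage of cells in G₀/G₁, S, G₂/M and sub-G₁ phases.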

U-937 [3] = test: Cell cycle arrest in human U937 cells assessed as accumulation at G2/M-phase after 24 hrs by propidium iodide staining-based flow cytometric analysis in presence of MEK inhibitor PD184352; type: functional; outline: as §1
U-937 [4] = test: Inhibition of PI3K-mediated Akt phosphorylation in human U937 cells at 0.3 to 30 uM after 1 hr by Western blot analysis; type: cell-based
[5] = biological target: RAF proto-oncogene serine/threonine-protein kinase (Homo sapiens) (UniProt P04049); test: Inhibition of raf-mediated ERK phosphorylation in human U937 cells at 0.3 to 30 uM after 1 hr by Western blot analysis; type: cell-based; conditions: U-937
Outline: (§2)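 Cells in RPMI 1640 with 10% heat-inactivated FBS, 37 °C, 5% CO2; treated in growing medium (DU145 24 h; U937 1 h at 5 × 10⁵/mL). Lysed by sonication in SDS sample buffer with protease inhibitors plus 1 mM orthovanadate and pyrophosphate, boiled 5 min. Blots blocked in 5% milk, primary antibodies 1:1000 overnight at 4 °C, HRP secondary 1:2000, chemiluminescence; α-tubulin loading control.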

[6] = biological target: RAF proto-oncogene serine/threonine-protein kinase (Homo sapiens) (UniProt P04049); test: Inhibition of raf-mediated MEK phosphorylation in human U937 cells at 0.3 to 30 uM after 1 hr by Western blot analysis; type: cell-based; conditions: U-937; outline: as §2
U-937 [7] = test: Growth inhibition of human U937 cells at 320 uM after 72 hrs by MTS assay; type: functional, cell-based
Outline: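 U937 cells exposed 72 h, with or without AICA 320 µM, then MTS added. Absorbance read at 490 nm, expressed as percentage of untreated controls. Data are mean percentage viability, n = 6, error bars SEM.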

Sequence of RAF proto-oncogene serine/threonine-protein kinase (Homo sapiens) (P04049 whole entry): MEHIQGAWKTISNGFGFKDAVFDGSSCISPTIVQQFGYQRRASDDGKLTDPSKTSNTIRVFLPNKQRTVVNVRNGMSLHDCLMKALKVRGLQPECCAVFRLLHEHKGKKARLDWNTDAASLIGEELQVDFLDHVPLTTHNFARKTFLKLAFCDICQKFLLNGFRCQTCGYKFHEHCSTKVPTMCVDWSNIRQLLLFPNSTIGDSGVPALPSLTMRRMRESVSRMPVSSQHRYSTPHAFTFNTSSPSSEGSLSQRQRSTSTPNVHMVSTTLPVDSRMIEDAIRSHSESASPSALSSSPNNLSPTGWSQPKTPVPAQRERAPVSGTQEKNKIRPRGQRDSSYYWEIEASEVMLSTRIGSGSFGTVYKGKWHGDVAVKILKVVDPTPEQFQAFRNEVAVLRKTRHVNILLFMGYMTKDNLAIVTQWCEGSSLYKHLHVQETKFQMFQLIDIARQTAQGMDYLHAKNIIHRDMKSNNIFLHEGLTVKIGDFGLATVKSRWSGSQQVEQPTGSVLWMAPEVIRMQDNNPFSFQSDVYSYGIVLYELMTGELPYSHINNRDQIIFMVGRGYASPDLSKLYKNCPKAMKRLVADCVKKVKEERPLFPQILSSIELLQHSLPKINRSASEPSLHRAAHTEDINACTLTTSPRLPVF

Row | Compound | IC50 (U-937 [1]) [µM] | other results
1 | O=C(O)CN1C(=O)S/C(=C\CCc2ccccc2)C1=O | > 30 | 
2 | NCCN1C(=O)c2ccc(Cc3ccccc3)cc2C1=O | > 30 | 
3 | NCCN1C(=O)S/C(=C\CCc2cccnc2)C1=O | > 30 | 
4 | COc1ccc(CC/C=C2\SC(=O)N(CCN)C2=O)cc1 | 9.4 | 
5 | O=C(NOCC1CC1)c1ccc(F)c(F)c1Nc1ccc(I)cc1Cl |  | Activity (U-937 [2]): Active; Activity (U-937 [3]): Active
6 | CCOc1cccc(CC/C=C2\SC(=O)N(CCN)C2=O)c1 | 10 | 
7 | CC/C=C1\SC(=O)N(CCN)C1=O | > 30 | 
8 | NCCN1C(=O)S/C(=C\CCc2ccc(S(N)(=O)=O)cc2)C1=O | > 30 | 
9 | NCCN1C(=O)S/C(=C\CCc2cccc([N+](=O)[O-])c2)C1=O | 24.4 | 
10 | NCCN1C(=O)S/C(=C\CCc2c[nH]c3ccccc23)C1=O | 29.5 | 
11 | CCOc1ccccc1CC/C=C1\SC(=O)N(CCN)C1=O | 11.3 | 
12 | NCCN1C(=O)S/C(=C\CCc2ccc([N+](=O)[O-])cc2)C1=O | > 30 | 
13 | O=C1S/C(=C\CCc2ccccc2)C(=O)N1CCO | 11.3 | 
14 | NCCN1C(=O)S/C(=C\CCc2ccccc2)C1=O | 10.4 | inhibition (U-937 [4]): inactive; inhibition [5]: inactive; inhibition [6]: inactive
15 | CCOc1ccc(CC/C=C2\SC(=O)N(CCN)C2=O)cc1 | 9.6 | 
16 | NCCN1C(=O)S/C(=C\CCC2CC2)C1=O | 14.1 | 
17 | CS(=O)(=O)Nc1ccc(CC/C=C2\SC(=O)N(CCN)C2=O)cc1 | > 30 | 
18 | NC(=O)c1[nH]cnc1N |  | growth inhibition (GI) (U-937 [7]): inactive
19 | NCCN1C(=O)S/C(=C\CCc2ccc3[nH]ccc3c2)C1=O | 27.7 | 
20 | O=C1S/C(=C\CCc2ccccc2)C(=O)N1CCN1CCOCC1 | > 30 | 
21 | NCCN1C(=O)S/C(=C\CCc2ccc(Cl)cc2)C1=O | 21.2 | 
22 | NCCN1C(=O)SC(CCCc2ccccc2)C1=O (racemic) | > 30 | inhibition (U-937 [4]): inactive; inhibition [5]: inactive; inhibition [6]: inactive
